Source: PubChem BioAssay
Sampled rows, rich in hits. Any-hit rate of the full collection: about 2.5%.
Bfl-1 A1 inh = inhibitors of the anti-apoptotic protein A1, read as caspase activation; MEF A1-2A-BIM cells, Caspase-Glo 3/7 luminescence, 3 h; percent of clofoctol response, vehicle zero; caspase activation, % (test concentration not listed); actives 0.066% (n = 330,000); AID 2462;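 active = over half of replicate activation scores above 10%, or exactly half above 10 with the replicate mean above 10; inconclusive = replicate mean below 10 yet half the replicates above 10; inactive = over half of replicates below 10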
MC4R antag cAMP = antagonists of human melanocortin 4 receptor (MC4R) | P32245 | MC4R-expressing cells, MTII-stimulated cAMP, LANCE TR-FRET | inhibition, % at 6.5 µM | actives 0.48% (n = 360,000) | AID 540295;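 active = inhibition above its plate's cutoff, the mean of tested wells on that plate plus 3 SD, cut at about 29% in these data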;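 note: 0% = Melanotan II alone and 100% = Melanotan II plus saturating MCL0020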
Target sequence (P32245 whole entry, looked up): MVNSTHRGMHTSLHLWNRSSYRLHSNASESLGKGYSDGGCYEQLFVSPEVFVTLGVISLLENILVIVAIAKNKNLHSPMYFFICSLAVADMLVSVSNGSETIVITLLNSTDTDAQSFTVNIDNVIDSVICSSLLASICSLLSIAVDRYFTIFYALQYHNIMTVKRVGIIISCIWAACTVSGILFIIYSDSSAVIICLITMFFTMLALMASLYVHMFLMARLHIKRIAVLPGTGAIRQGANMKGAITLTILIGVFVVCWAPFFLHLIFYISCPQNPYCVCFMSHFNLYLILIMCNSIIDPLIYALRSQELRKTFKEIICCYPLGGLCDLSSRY
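Assay system: U2OS cells stably expressing human melanocortin 4 receptor (MC4R) / Dosing: 6.5 µM / Timing: compound 30 min, challenge 1 h, detection 1 h / Measured by: Eu-cAMP/anti-cAMP TR-FRET, emission 671 nm / Replicates: singlicate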
HGIII-sPLA2 inh = Blocks human group III sPLA2 activity; actives 0.56% (n = 370,000); inhibition, % at 12.2 µM; QFRET BODIPY PC-A2 liposome hydrolysis, fluorescence;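 active = inhibition above mean plus 3 SD of compounds lying within the high and low control bounds, cut at about 19% in these data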;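 note: 0% = median of test compound wells and 100% = no enzyme DMSO wells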
NTR1 agonist = activates human neurotensin receptor 1; NTR1-U2OS beta-arrestin-GFP spot imaging, agonist mode; P30989; AID 493036; actives 0.17% (n = 330,000); activation, % at 20 µM;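 active = activation at or above 40% of the spot to cytoplasm intensity ratio, with at least 20 cells analyzed; inconclusive = wells under 20 cells, flagged as cytotoxic or low count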;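 note: 0% = DMSO without peptide and 100% = 100 nM NTR1 peptide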
Exocytosis inh = lytic granule exocytosis inhibition; TALL-104 LAMP-1 surface exposure, flow cytometry; cells stimulated with thapsigargin and PMA; inhibition, % at 10 µM; actives 0.66% (n = 360,000); AID 651702;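 active = inhibition above about 55%, limit read from the data; inconclusive = no clear call, values can overlap the other calls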
MC4R ag barr = agonists of human melanocortin 4 receptor (MC4R) beta-arrestin. P32245. U2OS MC4R beta-arrestin complementation, luminescence; percent of melanotan II response, DMSO zero. activation, % at 8.9 µM. actives 0.98% (n = 360,000);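 active = activation above a per-plate cutoff, the mean activation of sample wells on that plate plus 3 SD, cut at about 8% in these data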
NTR1 ag confirm = confirmation of agonists of human NTR1. shares compounds with NTR1 agonist. NTR1-U2OS beta-arrestin-GFP translocation imaging. activation, % at 20 µM. actives 38% (n = 480). AID 504550;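 active = mean activation at 20 µM of at least 40%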;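 note: 0% = DMSO without peptide and 100% = 100 nM NTR1 peptide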
* hit, by the source's call; ? = inconclusive; nt = no result shown.

SMILES	Bfl-1 A1 inh	MC4R antag cAMP	HGIII-sPLA2 inh	NTR1 agonist	Exocytosis inh	MC4R ag barr	NTR1 ag confirm
CC(=O)OCCCNc1cc(Sc2ccc(C)cc2)c2nonc2c1[N+](=O)[O-]	1	-11	2	67*	2	-3	86*
C=C(C)COc1ccc(-c2[nH]ncc2-c2ccc(Br)cc2)c(O)c1	0	-24	-37	41*	10	4	9
Cc1ccc(Sc2c([N+](=O)[O-])c(=O)n(C)c3ccccc23)cc1	4	12	8	67*	?	-3	73*
O=C(CSc1ccc(Cl)cc1)Nc1cccc(-c2nc3ncccc3o2)c1	0	11	7	52*	25	-1	33
CCCC(=O)NC(c1ccco1)c1cc([N+](=O)[O-])c2cccnc2c1O (stereo not given)	0	6	11	0	-5	-4	nt
COc1cc2c3nnc(-c4ccccc4)c-3cn(Cc3ccccc3F)c2cc1OC	1	nt	-13	115*	nt	nt	90*
Cc1ccc(NC(=O)C(=O)NCCc2c[nH]c3ccccc23)c(C)c1	0	18	-62	0	-10	2	nt
CCOC(=O)Nc1ccc([N+](=O)[O-])cc1OC	0	1	-4	0	-2	0	nt
COc1ccccc1CNC(=O)CSc1ccc(C(=O)Nc2ccccc2OC)cc1[N+](=O)[O-]	-1	16	-2	3	1	-2	nt
Cc1ccc(OCC(=O)NNc2c3ccccc3nc3ccccc23)cc1	0	-4	-10	47*	3	1	20
C/C(=N\NC(=O)c1ccc(C)cc1C)c1ccc2c(c1)Nc1ccccc1S2	0	13	15	43*	13	1	33
COc1cc2c(C#CCCCO)c(-c3ccsc3)oc(=O)c2cc1OC	0	2	-3	4	0	0	nt
CCN1C(=O)S/C(=C\c2ccc(N3CCOCC3)cc2C)C1=O	-1	3	-3	1	-1	0	nt
O=C(/C(=C/c1ccc(Cl)cc1)c1nc2ccccc2[nH]1)c1cccs1	2	9	nt	54*	96*	-2	62*
CCN(CC)C(=O)CC[C@@H]1CC[C@]2(CCCN(S(C)(=O)=O)C2)O1	nt	nt	9	nt	nt	nt	nt
CCn1c(=O)c(=O)n(CC)c2cc(S(=O)(=O)Nc3cc(C)ccc3C)ccc21	0	4	-4	-1	8	-2	nt
COC(=O)C[C@@H]1CC[C@@H]2[C@@H](COc3ccc(NC(=O)Nc4ccccc4)cc3C(=O)N2C)O1	nt	nt	-5	nt	nt	nt	nt
CCOC(=O)c1c(NC(=O)c2cccs2)sc2c1CCCC2	0	3	5	-3	7	-1	nt
COC(=O)c1sc(N)c(C(=O)OC)c1COC(=O)CCNS(=O)(=O)c1ccc(C)cc1	0	10	-47	3	-4	-3	nt
Cc1cccc(NC(=O)c2nc[nH]c2C(=O)N[C@@H](C)c2ccccc2)c1	0	7	-8	50*	-6	0	38
COc1ccc(C(=O)n2nc(-c3ccco3)nc2N)cc1	-1	4	6	52*	-6	-1	5
CCOC(=O)[C@@]12CCCC=C1N(CCc1ccc(Cl)cc1)C(=O)[C@H]2CC(=O)NCc1ccc(OC)c(OC)c1	nt	nt	-13	nt	nt	nt	nt
Cc1cc(NS(=O)(=O)c2ccc(NC(=O)CSc3nc4sc(C)c(C)c4c(=O)n3Cc3ccco3)cc2)nc(C)n1	nt	nt	-33	nt	nt	nt	nt
C=CCNC(=O)c1ccc([N+](=O)[O-])c(Cl)c1	0	4	-4	-1	-2	-2	nt
COc1ccc(Nc2nc(N)c([N+](=O)[O-])c(NC3CCCCC3)n2)cc1	-1	18	-17	46*	1	3	15
SMILES	Bfl-1 A1 inh	MC4R antag cAMP	HGIII-sPLA2 inh	NTR1 agonist	Exocytosis inh	MC4R ag barr	NTR1 ag confirm
CN(c1ccccc1)c1nc(N)c([N+](=O)[O-])c(Nc2cccc(F)c2)n1	?	12	-1	44*	31	0	37
Cc1cc(Br)c2c(c1)/C(=C/C(=O)c1cccs1)C(=O)N2	0	-2	5	63*	-1	6	41*
Clc1ccc(-n2c(SCc3cccc4ccccc34)nnc2-c2ccccn2)cc1	nt	nt	-7	nt	nt	nt	nt
COc1ccc2sc(-c3ccc(S(C)(=O)=O)cc3)c(C#CCO)c2c1	1	11	-45	57*	18	1	57*
O=c1cc(-c2ccc(O)cc2)oc2cc(O)c(C3OC(CO)C(O)C(O)C3O)c(O)c12 (stereo not given)	0	5	0	41*	0	0	52*
CN(C)S(=O)(=O)c1ccc(NC(=O)c2c(F)cccc2Cl)cc1	0	0	-8	49*	0	-1	-5
CCCCCc1cc(=O)oc2c(C(CCN3CCCC3)c3ccc(N(C)C)cc3)c(OC)cc(OC)c12 (stereo not given)	0	0	-5	53*	-6	5	38
COc1cc([N+](=O)[O-])ccc1NC(=O)Nc1nc2c(s1)CCCC2	-1	6	10	43*	2	0	18
CCCCNC(=O)C[C@H]1C[C@@]2(C(=O)OC)C(=C[C@H](C(C)(C)C)O[C@@H]2C)N(Cc2ccc(Cl)cc2Cl)C1=O	nt	nt	-10	nt	nt	nt	nt
CCOc1ccc(Br)cc1S(=O)(=O)Nc1ccccc1N1CCOCC1	0	2	-6	49*	-2	1	54*
COc1cc(C(=O)Oc2cccc(Nc3ncnc4ccccc34)c2)cc(OC)c1OC	0	5	-12	44*	16	4	31
CCC(C)N(c1nc(C)nc2c1nnn2Cc1ccccc1)C(C)CC (stereo not given)	nt	nt	0	nt	nt	nt	nt
COC(=O)NNC(=O)c1ccc(Cl)cc1Cl	0	4	0	2	0	2	nt
CCCCNC(=S)NNC(=O)CCn1cc(C)cn1	0	13	12	0	14	0	nt
O=C1Nc2cc(C(=O)NCCCN3CCOCC3)ccc2S/C1=C/c1cccc(Cl)c1	0	7	-21	44*	49	2	4
CCOc1ccc(Br)cc1S(=O)(=O)Nc1ccc(N2CCOCC2)cc1	1	-1	-3	0	3	-1	nt
COC(=O)c1ccc2c(c1)C(C)(C)C(/C=C/c1ccc(O)cc1)=[N+]2C	10*	-3	-5	46*	24	-6	51*
C[C@H]1[C@@H](NC(=O)C2CCC2)CC[C@@]23CCCN2C(=O)CCC[C@@H]13	nt	nt	1	nt	nt	nt	nt
